# Measured values from ChEMBL document CHEMBL1143468, “Novel 3,4-diarylpyrazolines as potent cannabinoid CB1 receptor antagonists with lower lipophilicity” (Bioorg Med Chem Lett, 2005).
# Experiments:
# Cannabinoid receptor 2 = Cannabinoid receptor 2 (Homo sapiens, UniProt P34972); assay: Displacement of specific CP-55940 binding in CHO cells stably transfected with human cannabinoid receptor 2; assay type: cell-based
# Cannabinoid receptor 1 = Cannabinoid receptor 1 (Homo sapiens, UniProt P21554); assay: biochemical; assay type: cell-based, CHO
# [1] = Partition coefficient (logP) (HPLC); assay type: physicochemical; details: octanol/water
# In short: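 logP was measured with a validated reverse-phase HPLC method.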
# P-glycoprotein (ABCB1) = P-glycoprotein (ABCB1) (Homo sapiens, UniProt P08183); assay: P-glycoprotein-based membrane transport factor, expressed as the ratio of the bottom to top transport and top to bottom transport; details: not told
# Rattus norvegicus = assay: Antagonism of CP-55940 induced hypotension in rat expressed as effective dose upon peroral administration; details: po
# Mus musculus = assay: Antagonism of WIN-55212-2 induced hypothermia in mice expressed as least effective dose upon peroral administration; assay type: functional
# Sequence of Cannabinoid receptor 1 (P21554 whole entry): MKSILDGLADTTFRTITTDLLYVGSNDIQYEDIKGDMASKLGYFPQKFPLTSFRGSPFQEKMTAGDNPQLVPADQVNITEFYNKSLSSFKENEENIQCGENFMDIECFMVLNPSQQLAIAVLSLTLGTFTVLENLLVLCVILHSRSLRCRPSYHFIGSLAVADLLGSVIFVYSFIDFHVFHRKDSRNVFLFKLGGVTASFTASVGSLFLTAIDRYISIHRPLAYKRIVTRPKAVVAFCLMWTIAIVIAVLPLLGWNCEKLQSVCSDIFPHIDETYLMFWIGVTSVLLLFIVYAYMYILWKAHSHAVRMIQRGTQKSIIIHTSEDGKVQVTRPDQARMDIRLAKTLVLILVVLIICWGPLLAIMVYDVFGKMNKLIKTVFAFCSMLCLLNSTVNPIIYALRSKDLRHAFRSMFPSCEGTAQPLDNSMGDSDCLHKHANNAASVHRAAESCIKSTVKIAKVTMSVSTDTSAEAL
# Sequence of Cannabinoid receptor 2 (P34972 whole entry): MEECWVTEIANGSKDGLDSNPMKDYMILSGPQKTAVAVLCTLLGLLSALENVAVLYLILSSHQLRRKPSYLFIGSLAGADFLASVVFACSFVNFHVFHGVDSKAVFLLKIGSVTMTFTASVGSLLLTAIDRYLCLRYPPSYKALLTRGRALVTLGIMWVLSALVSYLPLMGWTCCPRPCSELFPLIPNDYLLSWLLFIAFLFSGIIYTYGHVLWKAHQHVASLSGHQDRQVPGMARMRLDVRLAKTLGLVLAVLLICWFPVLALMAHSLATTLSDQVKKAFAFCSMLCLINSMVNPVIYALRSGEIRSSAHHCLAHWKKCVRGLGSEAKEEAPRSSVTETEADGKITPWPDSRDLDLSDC
# Sequence of P-glycoprotein (ABCB1) (P08183 whole entry): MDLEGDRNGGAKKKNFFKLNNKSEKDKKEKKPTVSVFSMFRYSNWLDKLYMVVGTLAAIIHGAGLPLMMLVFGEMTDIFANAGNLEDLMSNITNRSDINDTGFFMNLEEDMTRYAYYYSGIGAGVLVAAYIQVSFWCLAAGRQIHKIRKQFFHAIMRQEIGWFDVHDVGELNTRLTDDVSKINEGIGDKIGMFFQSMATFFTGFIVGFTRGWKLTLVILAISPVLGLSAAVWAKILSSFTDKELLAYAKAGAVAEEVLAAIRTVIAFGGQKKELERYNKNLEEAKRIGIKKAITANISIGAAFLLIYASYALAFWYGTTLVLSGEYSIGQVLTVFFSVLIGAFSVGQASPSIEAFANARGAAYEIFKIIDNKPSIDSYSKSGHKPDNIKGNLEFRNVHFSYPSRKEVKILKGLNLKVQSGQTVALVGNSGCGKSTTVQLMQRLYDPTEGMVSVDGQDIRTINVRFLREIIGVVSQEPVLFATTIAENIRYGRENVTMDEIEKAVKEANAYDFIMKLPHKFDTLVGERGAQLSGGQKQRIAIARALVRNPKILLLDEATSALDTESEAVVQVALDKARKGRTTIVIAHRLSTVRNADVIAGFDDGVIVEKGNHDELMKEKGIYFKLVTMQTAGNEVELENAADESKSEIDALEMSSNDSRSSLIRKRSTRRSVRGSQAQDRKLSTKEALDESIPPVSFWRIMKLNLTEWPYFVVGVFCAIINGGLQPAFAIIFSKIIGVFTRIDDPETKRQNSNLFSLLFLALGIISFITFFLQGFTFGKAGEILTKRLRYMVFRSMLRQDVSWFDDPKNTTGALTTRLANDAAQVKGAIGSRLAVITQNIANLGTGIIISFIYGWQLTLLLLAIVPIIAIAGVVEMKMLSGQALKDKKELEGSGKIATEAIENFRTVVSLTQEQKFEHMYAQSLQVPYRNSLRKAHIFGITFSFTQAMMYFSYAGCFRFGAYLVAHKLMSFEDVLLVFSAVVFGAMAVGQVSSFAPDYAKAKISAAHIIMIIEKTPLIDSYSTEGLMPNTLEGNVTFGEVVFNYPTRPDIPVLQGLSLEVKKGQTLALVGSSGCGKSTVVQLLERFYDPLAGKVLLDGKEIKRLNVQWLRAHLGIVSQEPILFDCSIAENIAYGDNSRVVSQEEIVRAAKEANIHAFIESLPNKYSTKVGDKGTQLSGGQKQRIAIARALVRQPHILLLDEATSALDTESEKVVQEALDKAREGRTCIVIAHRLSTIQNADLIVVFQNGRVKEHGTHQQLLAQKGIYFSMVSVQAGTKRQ
Ki (Cannabinoid receptor 1) [nM],SMILES,Ki (Cannabinoid receptor 2) [nM],logP [1],efflux ratio (P-glycoprotein (ABCB1)),ED50 (Rattus norvegicus) [mg/kg],LED (Mus musculus) [mg/kg]
117,CCN(C)S(=O)(=O)NC(=NC)N1CC(c2ccccc2)C(c2ccc(Cl)cc2)=N1 (stereo not drawn),1870,–,–,–,–
231,CN=C(NS(=O)(=O)N1CCCC1)N1CC(c2ccccc2)C(c2ccc(Cl)cc2)=N1 (stereo not drawn),1600,–,–,–,–
60,CCN(CC)S(=O)(=O)N=C(NC(C)C)N1CC(c2ccccc2)C(c2ccc(Cl)cc2)=N1 (stereo not drawn),2750,–,–,–,–
832,CN=C(NS(=O)(=O)N1CCS(=O)(=O)CC1)N1CC(c2ccccc2)C(c2ccc(Cl)cc2)=N1 (stereo not drawn),–,–,–,–,–
–,CNC(=NS(=O)(=O)N1CCCCC1)N1CC(c2ccccc2)C(c2ccc(Cl)cc2)=N1 (stereo not drawn),1320,–,–,–,–
–,CN/C(=N\S(=O)(=O)N1CCCCC1)N1C[C@H](c2ccccc2)C(c2ccc(Cl)cc2)=N1,–,4.8,1.4,8,10
–,CN/C(=N\S(=O)(=O)c1ccc(Cl)cc1)N1C[C@H](c2ccccc2)C(c2ccc(Cl)cc2)=N1 [IBIPINABANT],–,5.1,–,5.5,3
–,C/N=C(\NS(=O)(=O)N1CCOCC1)N1CC(c2ccccc2)C(c2ccc(Cl)cc2)=N1 (stereo not drawn),5370,3.8,–,27,3
–,Cc1c(C(=O)NN2CCCCC2)nn(-c2ccc(Cl)cc2Cl)c1-c1ccc(Cl)cc1 [RIMONABANT],–,–,–,3.2,3
24,C/N=C(\NS(=O)(=O)N1CCSCC1)N1CC(c2ccccc2)C(c2ccc(Cl)cc2)=N1 (stereo not drawn),3530,–,–,–,–
155,CN/C(=N\S(=O)(=O)N1CCCCCC1)N1CC(c2ccccc2)C(c2ccc(Cl)cc2)=N1 (stereo not drawn),1030,–,–,–,–
–,C/N=C(\NS(=O)(=O)N(C)C)N1CC(c2ccccc2)C(c2ccc(Cl)cc2)=N1 (stereo not drawn),3830,–,–,–,–

SMILES,Ki (Cannabinoid receptor 1) [nM],Ki (Cannabinoid receptor 2) [nM],logP [1],efflux ratio (P-glycoprotein (ABCB1)),ED50 (Rattus norvegicus) [mg/kg],LED (Mus musculus) [mg/kg]
C/N=C(\NS(=O)(=O)N(C)C(C)C)N1CC(c2ccccc2)C(c2ccc(Cl)cc2)=N1 (stereo not drawn),32,1130,–,–,–,–
CCN(CC)S(=O)(=O)NC(=NC)N1CC(c2cccnc2)C(c2ccc(Cl)cc2)=N1 (stereo not drawn),141,9080,3.2,3.4,> 30,–
CNC(=NS(=O)(=O)N1CCCCCCC1)N1CC(c2ccccc2)C(c2ccc(Cl)cc2)=N1 (stereo not drawn),125,2580,–,–,–,–
CC/N=C(\NS(=O)(=O)N(CC)CC)N1CC(c2ccccc2)C(c2ccc(Cl)cc2)=N1 (stereo not drawn),209,2860,–,–,–,–
CCN(CC)S(=O)(=O)N/C(=N\C)N1CC(c2ccccc2)C(c2ccc(Cl)cc2)=N1 (stereo not drawn),30,3270,4.8,1.5,20,3
